Legend:
[1] = test system: Human immunodeficiency virus 1; assay: Antiviral activity against HIV1 infected in MAGI cells by beta-galactosidase reporter gene assay; format: functional, organism-based; settings: Human immunodeficiency virus 1, MAGI
Outline: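 HIV-1 infection of MAGI cells, with raltegravir as the MOI-sensitive positive control validating each run. EC50 and EC90 were determined.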

[2] = test system: Human immunodeficiency virus 1; assay: Antiviral activity against HIV1 infected in human MT4 cells; settings: Human immunodeficiency virus 1, MT4
[3] = Cytotoxicity against PBMC; format: cell-based; settings: human
[4] = biological target: Human immunodeficiency virus type 1 integrase (Human immunodeficiency virus 1, UniProt Q7ZJM1); assay: Inhibition of HIV1 integrase-mediated strand transfer
Chain of Human immunodeficiency virus type 1 integrase (Q7ZJM1 whole entry): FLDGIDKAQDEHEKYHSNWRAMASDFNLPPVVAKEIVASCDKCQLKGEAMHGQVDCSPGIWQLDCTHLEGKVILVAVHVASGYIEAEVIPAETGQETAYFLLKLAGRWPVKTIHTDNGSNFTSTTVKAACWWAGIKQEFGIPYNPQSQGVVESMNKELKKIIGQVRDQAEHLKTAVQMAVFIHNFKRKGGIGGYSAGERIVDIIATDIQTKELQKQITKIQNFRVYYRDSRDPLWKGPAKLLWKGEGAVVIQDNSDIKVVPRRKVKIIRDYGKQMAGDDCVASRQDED

[5] = Cytotoxicity against human MAGI cells by MTS assay; format: cell-based
[6] = Therapeutic index, ratio of CC50 for human MAGI cells to EC50 for HIV1; format: cell-based

Row | SMILES | EC50 [1] [nM] | also measured
1 | O=C(O)/C(O)=C/C(=O)c1cc(Cc2ccc(F)c(Cl)c2)cn(Cc2c(F)cccc2F)c1=O | 5100 | –
2 | Cc1cccc(Cn2cc(Cc3ccc(F)c(Cl)c3)cc(C(=O)/C=C(\O)C(=O)O)c2=O)c1 | 2200 | –
3 | O=C(O)/C(O)=C/C(=O)c1cc(Cc2ccccc2F)cn(Cc2cccc(F)c2)c1=O | 1900 | –
4 | O=C(O)/C(O)=C/C(=O)c1cc(Cc2ccc(F)c(Cl)c2)cn(Cc2ccc(F)c(Cl)c2)c1=O | 2400 | –
5 | O=C(O)/C(O)=C/C(=O)c1cc(Cc2ccc(F)c(Cl)c2)cn(Cc2ccccc2F)c1=O | 2200 | –
6 | O=C(O)/C(O)=C/C(=O)c1cc(Cc2cccc(Cl)c2)cn(Cc2cccc(Cl)c2F)c1=O | 1400 | –
7 | O=C(O)/C(O)=C/C(=O)c1cc(Cc2ccccc2)cn(Cc2cccc(F)c2)c1=O | 2000 | –
8 | O=C(O)/C(O)=C/C(=O)c1cc(Cc2cccc(Cl)c2)cn(Cc2ccccc2F)c1=O | 1900 | –
9 | O=C(O)C(=O)CC(=O)c1cccn1Cc1ccc(F)cc1 | – | EC50 [2]: 1000 nM
10 | O=C(/C=C(\O)c1nc[nH]n1)c1ccc(Cc2ccc(F)cc2)o1 [S-1360] | – | CC50 [3]: 110000 nM
11 | O=C(O)/C(O)=C/C(=O)c1cc(Cc2cccc(Cl)c2F)cn(Cc2cccc(Cl)c2F)c1=O | 2400 | –
12 | O=C(O)/C(O)=C/C(=O)c1cc(Cc2ccc(F)c(Cl)c2)cn(Cc2ccc(F)cc2)c1=O | > 5000 | –
13 | O=C(O)/C(O)=C/C(=O)c1cc(Cc2cccc(Cl)c2)cn(Cc2ccc(Cl)cc2)c1=O | 2500 | –
14 | O=C(O)/C(O)=C/C(=O)c1cc(Cc2cccc(C(=O)O)c2)cn(Cc2ccccc2)c1=O | > 5000 | –
15 | COc1ccc(Cn2cc(Cc3ccccc3)cc(C(=O)/C=C(\O)C(=O)O)c2=O)cc1 | 1800 | –
16 | O=C(O)/C(O)=C/C(=O)c1cc(Cc2ccc(F)cc2)cn(Cc2cccc(Cl)c2)c1=O | 1200 | –
17 | Cc1ccc(Cn2cc(Cc3ccc(F)cc3)cc(C(=O)/C=C(\O)C(=O)O)c2=O)cc1 | 1600 | –
18 | O=C(O)/C(O)=C/C(=O)c1cc(Cc2ccc(F)c(Cl)c2)cn(Cc2ccc(F)cc2F)c1=O | 1400 | –
19 | Cc1cc(F)ccc1Cc1cc(C(=O)/C=C(\O)C(=O)O)c(=O)n(Cc2ccccc2F)c1 | 1300 | –
20 | O=C(O)/C(O)=C/C(=O)c1cc(Cc2cccc(Cl)c2F)cn(Cc2cccc(Cl)c2)c1=O | 1500 | –
21 | COc1ccc(Cc2cc(C(=O)/C=C(\O)C(=O)O)c(=O)n(Cc3ccc(OC)cc3)c2)cc1 | > 5000 | –
22 | O=C(O)/C(O)=C/C(=O)c1cc(Cc2cccc(Cl)c2)cn(Cc2ccc(F)cc2)c1=O | 1400 | –
23 | Cc1ccc(Cn2cc(Cc3cccc(Cl)c3)cc(C(=O)/C=C(\O)C(=O)O)c2=O)cc1 | 2500 | –
24 | Cc1cc(F)ccc1Cc1cc(C(=O)/C=C(\O)C(=O)O)c(=O)n(Cc2ccccc2)c1 | 1300 | –
25 | O=C(O)/C(O)=C/C(=O)c1cc(Cc2ccccc2)cn(Cc2ccccc2)c1=O | 2100 | IC50 [4]: 70 nM
26 | O=C(O)/C(O)=C/C(=O)c1cc(Cc2ccccc2)cn(Cc2c(F)cccc2F)c1=O | 1500 | –
27 | CC(C)OC(=O)/C(O)=C/C(=O)c1cc(Cc2ccc(F)cc2F)cn(Cc2ccccc2F)c1=O | 9 | CC50 [5]: 135000 nM; CC90 [5]: > 200000 nM; Ratio CC50/EC50 [6]: 15000; IC50 [4]: > 475 nM
28 | Cc1cccc(Cc2cc(C(=O)/C=C(\O)C(=O)O)c(=O)n(Cc3cccc(Cl)c3F)c2)c1 | 1400 | –
29 | Cc1ccc(Cn2cc(Cc3ccc(F)c(Cl)c3)cc(C(=O)/C=C(\O)C(=O)O)c2=O)cc1 | > 5000 | –
30 | O=C(O)/C(O)=C/C(=O)c1cc(Cc2ccc(F)cc2)cn(Cc2c(F)cccc2F)c1=O | 1400 | –

Second part, led by results:

Row | EC50 [1] [nM] | SMILES | also measured
31 | 1000 | Cc1cc(F)ccc1Cc1cc(C(=O)/C=C(\O)C(=O)O)c(=O)n(Cc2ccc(F)cc2)c1 | –
32 | 800 | O=C(O)/C(O)=C/C(=O)c1cc(Cc2ccccc2Cl)cn(Cc2ccc(F)cc2F)c1=O | –
33 | 1000 | O=C(O)/C(O)=C/C(=O)c1cc(Cc2ccccc2)cn(Cc2ccc(F)cc2)c1=O | –
34 | 900 | O=C(O)/C(O)=C/C(=O)c1cc(Cc2ccccc2)cn(Cc2cc(Cl)ccc2F)c1=O | –
35 | 700 | O=C(O)/C(O)=C/C(=O)c1cc(Cc2ccccc2F)cn(Cc2ccccc2F)c1=O | –
36 | 1000 | O=C(O)/C(O)=C/C(=O)c1cc(Cc2ccc(F)cc2)cn(Cc2cccc(F)c2)c1=O | –
37 | 700 | Cc1ccc(Cn2cc(Cc3ccccc3F)cc(C(=O)/C=C(\O)C(=O)O)c2=O)cc1 | –
38 | 600 | O=C(O)/C(O)=C/C(=O)c1cc(Cc2ccccc2)cn(Cc2ccc(F)c(Cl)c2F)c1=O | –
39 | 900 | Cc1cccc(Cn2cc(Cc3ccccc3F)cc(C(=O)/C=C(\O)C(=O)O)c2=O)c1 | –
40 | 800 | O=C(O)/C(O)=C/C(=O)c1cc(Cc2ccccc2)cn(Cc2ccc(F)c(Cl)c2)c1=O | –
41 | 900 | O=C(O)/C(O)=C/C(=O)c1cc(Cc2ccccc2)cn(Cc2cccc(F)c2F)c1=O | –
42 | 46 | CC(C)OC(=O)/C(O)=C/C(=O)c1cc(Cc2ccc(F)cc2F)cn(Cc2ccc(F)cc2F)c1=O | –
43 | 1100 | O=C(O)/C(O)=C/C(=O)c1cc(Cc2cccc(Cl)c2)cn(Cc2cccc(Cl)c2)c1=O | –
44 | 1200 | O=C(O)/C(O)=C/C(=O)c1cc(Cc2cccc(Cl)c2)cn(Cc2ccc(F)c(Cl)c2)c1=O | –
45 | 800 | O=C(O)/C(O)=C/C(=O)c1cc(Cc2ccccc2F)cn(Cc2ccc(F)cc2)c1=O | –
46 | 800 | O=C(O)/C(O)=C/C(=O)c1cc(Cc2ccc(F)cc2F)cn(Cc2ccccc2)c1=O | –
47 | 800 | O=C(O)/C(O)=C/C(=O)c1cc(Cc2ccc(F)cc2)cn(Cc2ccc(F)cc2)c1=O | –
48 | 600 | O=C(O)/C(O)=C/C(=O)c1cc(Cc2ccccc2F)cn(Cc2ccc(F)cc2F)c1=O | –
49 | 700 | O=C(O)/C(O)=C/C(=O)c1cc(Cc2ccc(F)cc2)cn(Cc2cccc(F)c2F)c1=O | –
50 | 800 | O=C(O)/C(O)=C/C(=O)c1cc(Cc2ccccc2F)cn(Cc2cccc(F)c2F)c1=O | –
51 | 300 | O=C(O)/C(O)=C/C(=O)c1cc(Cc2ccc(F)cc2F)cn(Cc2ccc(F)cc2F)c1=O | –
52 | 600 | O=C(O)/C(O)=C/C(=O)c1cc(Cc2ccccc2)cn(Cc2ccc(F)cc2F)c1=O | –
53 | 700 | O=C(O)/C(O)=C/C(=O)c1cc(Cc2ccccc2)cn(Cc2cccc(Cl)c2F)c1=O | –
54 | 700 | O=C(O)/C(O)=C/C(=O)c1cc(Cc2ccccc2F)cn(Cc2cccc(Cl)c2)c1=O | –
55 | 700 | O=C(O)/C(O)=C/C(=O)c1cc(Cc2ccc(F)cc2)cn(Cc2ccccc2F)c1=O | –
56 | 900 | O=C(O)/C(O)=C/C(=O)c1cc(Cc2ccccc2)cn(Cc2ccccc2F)c1=O | –
57 | 600 | O=C(O)/C(O)=C/C(=O)c1cc(Cc2ccc(F)cc2F)cn(Cc2ccc(F)cc2)c1=O | –
58 | 700 | Cc1cccc(Cn2cc(Cc3ccc(F)cc3F)cc(C(=O)/C=C(\O)C(=O)O)c2=O)c1 | –
59 | 1100 | N#Cc1ccc(Cn2cc(Cc3ccccc3F)cc(C(=O)/C=C(\O)C(=O)O)c2=O)cc1 | –

From ChEMBL document CHEMBL2040715, “Discovery of a Potent HIV Integrase Inhibitor that Leads to a Prodrug with Significant anti-HIV Activity” (ACS Med Chem Lett, 2011)
